Article PMC3428507 (Journal of molecular biology, 2012)

Columns and labels:
Pf1 PHD2 = experiment: NMR titration of Pf1 PHD2 with small molecule mimics of histone modifications; format: binding, human; conditions: unpublished data
MRG15 CD = MRG15 CD (Homo sapiens, UniProt Q9UBU8); experiment: NMR titration of 15N-labeled MRG15 CD with methyllysine peptides/ligands; format: binding
Pf1 PHD1 [1] = biological target: T1, Pf1 PHD1 (Homo sapiens, UniProt Q96QT6); format: binding; conditions: even at molar concentrations; unpublished data
[2] = test system: Pf1 PHD1/MBD (residues 48–241); experiment: NMR of 15N-labeled Pf1 PHD1/MBD with MRG15 proteins; format: binding, human; conditions: equimolar; 20 mM Tris pH 7.5, 50 mM NaCl, 10 μM ZnSO4, 15 mM DTT, 0.2% NaN3, 25 °C
Pf1 PHD1 [3] = biological target: T1, Pf1 PHD1; experiment: Pulldown of GST-Pf1 PHD1 with biotinylated histone H3 peptides; format: binding; conditions: GST-Pf1 PHD1 (residues 53–103); wash 50 mM Tris pH 7.5, 150 mM NaCl, 0.05% NP-40; SDS-PAGE, Coomassie
In short: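 GST-Pf1 PHD1 (53–103) and GST-Pf1 PHD2 (268–319) came from E. coli and were eluted from glutathione resin with glutathione. They were incubated with an array of biotinylated histone H3 peptides on avidin beads. Washes also held 0.3 mg/ml BSA and 1 mM DTT. Bound protein was resolved by SDS-PAGE.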

T1 sequence (Q96QT6 48-116): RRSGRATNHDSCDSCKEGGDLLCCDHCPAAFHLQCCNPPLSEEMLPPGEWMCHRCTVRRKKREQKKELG
MRG15 CD, sequence (Q9UBU8 1-90 isoform Q9UBU8-2): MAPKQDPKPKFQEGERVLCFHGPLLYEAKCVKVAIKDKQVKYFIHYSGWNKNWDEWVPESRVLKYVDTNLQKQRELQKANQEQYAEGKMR

| Compound | interaction with Pf1 PHD2 in NMR titrations (Pf1 PHD2) | binding to Pf1 PHD1 in pulldown (Pf1 PHD1 [3]) | also measured |
| --- | --- | --- | --- |
| C[C@@H](OP(=O)(O)O)[C@H](N)C(=O)O [phosphothreonine] | lack of any interaction | – | – |
| dimethylarginine | lack of any interaction | – | – |
| C[N+](C)(C)CCCC[C@H](N)C(=O)O [trimethyllysine] | lack of any interaction | – | Kd (MRG15 CD): 11 ± 3.3 mM; perturbations in the MRG15 CD NMR spectrum (MRG15 CD; pH 7.5, 25 °C): induced a similar pattern of perturbations in the NMR spectrum of MRG15 CD as the aforementioned peptides; interaction with Pf1 PHD1 in NMR titrations (Pf1 PHD1 [1]): neither trimethyllysine nor acetyllysine interacted with Pf1 PHD1 |
| CC(=O)NCCCC[C@H](N)C(=O)O [acetyllysine] | lack of any interaction | – | interaction with Pf1 PHD1 in NMR titrations (Pf1 PHD1 [1]): neither trimethyllysine nor acetyllysine interacted with Pf1 PHD1 |
| N[C@@H](COP(=O)(O)O)C(=O)O [phosphoserine] | lack of any interaction | – | – |
| MRG15 MRG: MRG domain of MRG15 (residues 155–323) | – | – | effect on 15N-Pf1 PHD1/MBD spectrum [2]: disappearance of resonances corresponding to the PHD1 domain |
| H3 peptide spanning residues 1–20: unmodified biotinylated histone H3 peptide spanning residues 1–20 | – | bound to Pf1 PHD1 | – |
| H3 peptides spanning residues 27–46: biotinylated H3 peptide spanning residues 27–46 | – | failed to do so | – |
| 18–37: biotinylated H3 peptide spanning residues 18–37 | – | failed to do so | – |
